Data on nine compounds can be found in ChEMBL document CHEMBL4033737, “Anti-mycobacterial alkaloids, cyclic 3-alkyl pyridinium dimers, from the Indonesian marine sponge Haliclona sp” (2017).

Experiment [1] relates to Mycolicibacterium smegmatis. Kind of experiment: Antibacterial activity against Mycobacterium smegmatis NBRC 3207 incubated at 37 degC for 2 days by paper disc method. Type of experiment: functional. The gist of the method:
(§1)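 M. smegmatis NBRC 3207 kept as 20% glycerol stock at -80°C. Grown in Middlebrook 7H9 with 0.05% polysorbate 80, 0.5% glycerol and 10% OADC at 37°C for 2 days, then adjusted to 1.0×10^8 CFU/mL and spread on the same medium with 1.5% agar. Sample in CH3OH dried onto 6 mm discs, plated at 37°C for 2 days, inhibition zone read (mm). Controls: streptomycin sulfate 5 µg/disc, CH3OH.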

The test system of experiment [2] is Mycolicibacterium smegmatis. Kind of experiment: Antibacterial activity against Mycobacterium smegmatis NBRC 3207 at 5 ug/disc incubated at 37 degC for 2 days by paper disc method. Type of experiment: functional. The following applies: for zone of inhibition at 5 µg/disc: NBRC 3207, 48 h, read-out: IZ. The gist of the method: as §1
In experiment [3] the test system is Mycolicibacterium smegmatis. Kind of experiment: Antibacterial activity against Mycobacterium smegmatis NBRC 3207 at 10 ug/disc incubated at 37 degC for 2 days by paper disc method. Type of experiment: functional. The settings on record: NBRC 3207, 48 h, read-out: IZ. The gist of the method: as §1
Experiment [4] relates to Mycolicibacterium smegmatis. The experiment can be described thus: Antibacterial activity against Mycobacterium smegmatis NBRC 3207 at 1 ug/disc incubated at 37 degC for 2 days by paper disc method. Type of experiment: functional. The gist of the method:
as §1

For experiment [5], the target named is Dual specificity protein phosphatase 3 (Homo sapiens) (UniProt P51452). The experiment can be described thus: Inhibition of VHR (unknown origin) at 18 uM pre-incubated for 10 mins before pNPP substrate addition and measured after 30 mins. The gist of the method: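 VHR (1.0 µg/mL stock) in 50 mM citrate buffer pH 6.0 with 0.1 M NaCl, 1 mM DTT and 1 mM EDTA. Sample in CH3OH added, preincubated 10 min at 37°C. pNPP added (4.0 mM stock), 30 min at 37°C, stopped with NaOH, A405 read. % inhibition computed against enzyme-free blank and sample-free control. Three duplicate experiments. Oleanolic acid as positive control.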
Sequence of Dual specificity protein phosphatase 3 (Homo sapiens) (P51452 whole entry, looked up): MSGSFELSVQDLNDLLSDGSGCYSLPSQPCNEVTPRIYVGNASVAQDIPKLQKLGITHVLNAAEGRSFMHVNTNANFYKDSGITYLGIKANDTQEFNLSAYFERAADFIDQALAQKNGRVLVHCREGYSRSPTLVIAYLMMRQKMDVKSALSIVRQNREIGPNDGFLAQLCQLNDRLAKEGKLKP

The target is the same in experiment [6]. The experiment can be described thus: Inhibition of VHR (unknown origin) at 17 uM pre-incubated for 10 mins before pNPP substrate addition and measured after 30 mins. The gist of the method:
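Enzyme at 1.0 µg/mL stock, in 50 mM citrate buffer pH 6.0 with 0.1 M NaCl, 1 mM DTT and 1 mM EDTA. Sample in methanol preincubated 10 min at 37°C. pNPP (4.0 mM stock) then added, 30 min at 37°C, stopped with NaOH. Absorbance read at 405 nm. % inhibition from blank- and no-sample-control-corrected readings. Three duplicate experiments. Oleanolic acid positive control.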

SMILES strings stand for the structures. Counter-ions that a name gives are not always drawn. Activity calls are given as the source filed them. The rule behind the calls is not given here.

`c1cc2c[n+](c1)CCCCCCCCCCCCCCc1ccc[n+](c1)CCCCCCCCCCCCC2` [CYCLOSTELLETAMINES E]: the “growth inhibition (GI)” value in experiment [1] was “Dose-dependent effect”. Besides, the zone of inhibition at 5 µg/disc in experiment [2] came out at 7 mm. The zone of inhibition at 10 µg/disc in experiment [3] came to 12 mm. For the same compound, the “inhibition zone (IZ)” value in experiment [4] was “inactive”.
`c1cc2c[n+](c1)CCCCCCCCCCCCCc1ccc[n+](c1)CCCCCCCCCCCC2` [CYCLOSTELLETAMINES B]: the “growth inhibition (GI)” value in experiment [1] was “Dose-dependent effect”. The “inhibition zone (IZ)” value in experiment [2] and in experiment [4] was “inactive” throughout. Further, in experiment [3], the zone of inhibition at 10 µg/disc worked out at 8 mm.
For `c1cc2c[n+](c1)CCCCCCCCCCCCCc1ccc[n+](c1)CCCCCCCCCCCCC2`, in experiment [1], the “growth inhibition (GI)” value was “Dose-dependent effect”. In addition, the “inhibition zone (IZ)” value in experiment [2] and in experiment [4] was “inactive” in each case. In addition, the zone of inhibition at 10 µg/disc in experiment [3] was 8 mm.
Regarding `CN[C@@H]1[C@H](O[C@H]2[C@H](O[C@H]3[C@H](O)[C@@H](O)[C@H](N=C(N)N)[C@@H](O)[C@@H]3N=C(N)N)O[C@@H](C)[C@]2(O)C=O)O[C@@H](CO)[C@H](O)[C@H]1O` [STREPTOMYCIN SULFATE], the zone of inhibition at 5 µg/disc in experiment [2] came to 35 mm. Moreover, the zone of inhibition at 1 µg/disc in experiment [4] (NBRC 3207, 48 h, read-out: IZ) is 20 mm.
Turning to `c1cc2c[n+](c1)CCCCCCCCCCCCc1ccc[n+](c1)CCCCCCCCCCCC2` [CYCLOSTELLETAMINES A], the “growth inhibition (GI)” value in experiment [1] is “Dose-dependent effect”. The zone of inhibition at 5 µg/disc in experiment [2] came to 9 mm. The zone of inhibition at 10 µg/disc in experiment [3] is 14 mm. In experiment [4], the “inhibition zone (IZ)” value was “inactive”.
As to `c1cc2c[n+](c1)CCCCCCCCCCCCCCc1ccc[n+](c1)CCCCCCCCCCCCCC2` [CYCLOSTELLETAMINES F], the “growth inhibition (GI)” value in experiment [1] was “Dose-dependent effect”. For the same compound, the zone of inhibition at 5 µg/disc in experiment [2] is 8 mm. In addition, the zone of inhibition at 10 µg/disc in experiment [3] came to 12 mm. Besides, the “inhibition zone (IZ)” value in experiment [4] was “inactive”. In addition, in experiment [5], the inhibition amounted to 38%.
As for `C1=C/CC[n+]2cccc(c2)CCCCCCCCCCCCCC[n+]2cccc(c2)CCCCCCCCCC/1`, the “growth inhibition (GI)” value in experiment [1] was “Dose-dependent effect”. In experiment [2], the zone of inhibition at 5 µg/disc came out at 7 mm. For the same compound, the zone of inhibition at 10 µg/disc in experiment [3] is 10 mm. Also, in experiment [4], the “inhibition zone (IZ)” value is “inactive”.
On to `c1cc2c[n+](c1)CCCCCCCCCCCCCCCc1ccc[n+](c1)CCCCCCCCCCCCCC2`, for which the “growth inhibition (GI)” value in experiment [1] is “Dose-dependent effect”. In addition, the zone of inhibition at 5 µg/disc in experiment [2] is 9 mm. For the same compound, the zone of inhibition at 10 µg/disc in experiment [3] turned out to be 13 mm. The inhibition in experiment [6] came out at 28%. In addition, in experiment [4], the “inhibition zone (IZ)” value was “inactive”.
Regarding `C1=C/CC[n+]2cccc(c2)CCCCCCCCCCCC[n+]2cccc(c2)CCCCCCCCCC/1`, the “growth inhibition (GI)” value in experiment [1] was “Dose-dependent effect”. For the same compound, the zone of inhibition at 5 µg/disc in experiment [2] worked out at 10 mm. In experiment [3], the zone of inhibition at 10 µg/disc came out at 17 mm. Moreover, in experiment [4], the “inhibition zone (IZ)” value is “inactive”.

One may read the inhibition as the relative decrease from the control value, in per cent.
